{"source": "ChEMBL document CHEMBL3868589", "about": "“Purification, Conformational Analysis, and Properties of a Family of Tigerinin Peptides from Skin Secretions of the Crowned Bullfrog Hoplobatrachus occipitalis” (J Nat Prod, 2016)", "key": {"Mus musculus [1]": {"species_on_record": "Mus musculus", "assay": "Toxicity in NIH Swiss mouse erythrocytes assessed as hemolytic activity up to 500 uM incubated for 60 mins", "conditions": "erythrocyte, 1 h", "procedure,_shortened": "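Washed erythrocytes (2 × 10^7 cells) from male NIH Swiss mice incubated 60 min at 37 °C with peptides at 31−500 μM. LC50 taken as mean concentration giving 50% hemolysis across three independent incubations.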"}, "Mus musculus [2]": {"species_on_record": "Mus musculus", "assay": "Cytotoxicity in mouse GLUTag cells assessed as effect on plasma membrane integrity through LDH release up to 1 uM after 20 mins in presence of glucose by nonradioactive CytoTox96 assay", "format": "toxicity, cell-based", "procedure,_shortened": "(§1)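 BRIN-BD11 and GLUTag cells exposed to peptides (1 nM to 1 μM; n = 3) for 20 min at 37 °C in KRB buffer with 5.6 mM glucose. Membrane integrity judged by LDH in supernatant, measured with CytoTox96 nonradioactive kit.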"}, "[3]": {"assay": "Induction of GLP1 release in mouse GLUTag cells assessed as minimum concentration required to produce increase in rate of GPL1 release over the basal rate after 2 hrs in presence of 2 mM glucose by ELISA"}, "Rattus norvegicus": {"species_on_record": "Rattus norvegicus", "assay": "Cytotoxicity in rat BRIN-BD11 cells assessed as effect on plasma membrane integrity through LDH release up to 1 uM after 20 mins in presence of glucose by nonradioactive CytoTox96 assay", "format": "toxicity, cell-based", "conditions": "brin-bd11, 20 min", "procedure,_shortened": "as §1"}, "[4]": {"assay": "Induction of GLP1 release in mouse GLUTag cells at 1 uM after 2 hrs in presence of 2 mM glucose by ELISA relative to basal level"}, "BRIN-BD11 [5]": {"test_system": "BRIN-BD11", "assay": "Inhibition of Katp in rat BRIN-BD11 cells assessed as minimum concentration required to produce increase in rate of insulin release over the basal rate after 20 mins in presence of 5.6 mM glucose by radioimmunoassay", "format": "cell-based", "procedure,_shortened": "(§2)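 BRIN-BD11 clonal β-cells attached overnight at 37 °C, then 20 min at 37 °C in KRB buffer with 5.6 mM glucose, peptides up to 1 μM. Insulin in supernatant by radioimmunoassay, expressed per 10^6 cells per 20 min. Parallel controls: 10 mM alanine, 1 μM GLP-1, 30 mM KCl.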"}, "BRIN-BD11 [6]": {"test_system": "BRIN-BD11", "assay": "Inhibition of Katp in rat BRIN-BD11 cells assessed as insulin release at 1 uM after 20 mins in presence of 5.6 mM glucose by radioimmunoassay relative to basal level", "format": "cell-based", "parameters": "scale not given: the % may be the effect or the level left", "procedure,_shortened": "as §2"}, "BRIN-BD11 [7]": {"test_system": "BRIN-BD11", "assay": "Inhibition of Katp in rat BRIN-BD11 cells assessed as minimum concentration required to produce 83% increase in rate of insulin release over the basal rate after 20 mins in presence of 5.6 mM glucose by radioimmunoassay", "format": "cell-based", "procedure,_shortened": "as §2"}, "Mus musculus [8]": {"species_on_record": "Mus musculus", "assay": "Antiinflammatory activity in C57BL/6 mouse unstimulated peritoneal cells assessed as reduction of IFN-gamma at 1 ug/ml after 24 hrs by ELISA", "format": "functional", "procedure,_shortened": "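Peritoneal cells lavaged with 5 mL cold PBS from unstimulated adult C57BL/6 mice (mixed macrophages, B-, T-, NK cells), resuspended in RPMI 1640 + 10% FBS, 2 × 10^5 cells/well. Peptides at 1, 5 and 10 μg/mL for 24 h at 37 °C; three independent incubations, 6 mice per group. IFN-γ in cell-free supernatant by ELISA in triplicate, compared with medium only.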"}, "[9]": {"assay": "Induction of GLP1 release in mouse GLUTag cells at 10 nM after 2 hrs by ELISA relative to basal level"}, "BRIN-BD11 [10]": {"test_system": "BRIN-BD11", "assay": "Inhibition of Katp in rat BRIN-BD11 cells assessed as increase in rate of insulin release after 20 mins in presence of 5.6 mM glucose by radioimmunoassay relative to basal level", "format": "cell-based", "procedure,_shortened": "as §2"}, "BRIN-BD11 [11]": {"test_system": "BRIN-BD11", "assay": "Inhibition of Katp in rat BRIN-BD11 cells assessed as increase in insulin release after 20 mins by radioimmunoassay", "format": "cell-based"}, "[12]": {"assay": "Induction of increase in glucose-induced insulin secretion in rat BRIN-BD11 cells assessed as insulin release per million cells at 10 mM after 20 mins by radioimmunoassay (reference value: 1 +/- 0.03 ng)", "format": "functional", "procedure,_shortened": "as §2"}, "[13]": {"assay": "Induction of increase in glucose-induced insulin secretion in rat BRIN-BD11 cells assessed as insulin release per million cells at 30 mM after 20 mins by radioimmunoassay (reference value: 1 +/- 0.03 ng)", "format": "functional", "procedure,_shortened": "as §2"}}, "note": "Activity calls are given as the source filed them. The calls are words filed in the database; no cut-off is given here. Where a SMILES comes first, the peptide text is derived from it.", "data": [{"compound": "CC[C@H](C)[C@H](NC(=O)[C@@H](N)CCCNC(=N)N)C(=O)N[C@@H](CS)C(=O)N[C@H](C(=O)N[C@@H](C)C(=O)N[C@H](C(=O)N1CCC[C@H]1C(=O)N[C@@H](CC(C)C)C(=O)N1CCC[C@H]1C(=O)N[C@@H](CCSC)C(=O)N[C@@H](CS)C(=O)N[C@@H](CC(C)C)C(=O)O)[C@@H](C)CC)[C@@H](C)O", "note": "(H-RICTAIPLPMCL-OH)", "values": [{"measurement": "Activity", "setting": "Mus musculus [1]", "result": "Non-Toxic"}, {"measurement": "Activity", "setting": "Mus musculus [2]", "result": "Non-Toxic"}, {"measurement": "Activity", "setting": "[3]", "result": 1, "unit": "×10⁻⁶ M"}, {"measurement": "Activity", "setting": "Rattus norvegicus", "result": "Non-Toxic"}, {"measurement": "Activity", "setting": "[4]", "result": 217.5, "unit": "%"}, {"measurement": "Activity", "setting": "BRIN-BD11 [5]", "result": 1, "unit": "×10⁻⁷ M"}, {"measurement": "Activity", "setting": "BRIN-BD11 [6]", "result": 233, "unit": "%"}]}, {"compound": "CC[C@H](C)[C@H](NC(=O)[C@@H](N)CCCNC(=N)N)C(=O)N[C@@H](CS)C(=O)N[C@H](C(=O)N1CCC[C@H]1C(=O)N[C@H](C(=O)N1CCC[C@H]1C(=O)N[C@@H](Cc1ccccc1)C(=O)N1CCC[C@H]1C(=O)N[C@@H](CCSC)C(=O)N[C@@H](CS)C(=O)N[C@@H](Cc1ccc(O)cc1)C(=O)O)[C@@H](C)CC)[C@@H](C)O", "note": "(H-RICTPIPFPMCY-OH)", "values": [{"measurement": "Activity", "setting": "BRIN-BD11 [7]", "result": 1, "unit": "×10⁻⁹ M"}, {"measurement": "Activity", "setting": "Mus musculus [1]", "result": "Non-Toxic"}, {"measurement": "Activity", "setting": "Mus musculus [2]", "result": "Non-Toxic"}, {"measurement": "Activity", "setting": "Rattus norvegicus", "result": "Non-Toxic"}, {"measurement": "Activity", "setting": "[4]", "result": 159, "unit": "%"}, {"measurement": "Activity", "setting": "BRIN-BD11 [6]", "result": 395, "unit": "%"}]}, {"compound": "CC[C@H](C)[C@H](NC(=O)[C@H](CS)NC(=O)[C@@H](NC(=O)[C@@H](N)CCCNC(=N)N)[C@@H](C)O)C(=O)N1CCC[C@H]1C(=O)N[C@H](C(=O)N1CCC[C@H]1C(=O)N[C@@H](CC(C)C)C(=O)N[C@H](C(=O)N[C@@H](CCSC)C(=O)N[C@@H](CS)C(=O)O)C(C)C)[C@@H](C)CC", "note": "(H-RTCIPIPLVMC-OH)", "values": [{"measurement": "Activity", "setting": "Mus musculus [1]", "result": "Non-Toxic"}, {"measurement": "Activity", "setting": "Mus musculus [2]", "result": "Non-Toxic"}, {"measurement": "Activity", "setting": "[3]", "result": 1, "unit": "×10⁻⁷ M"}, {"measurement": "Activity", "setting": "Rattus norvegicus", "result": "Non-Toxic"}, {"measurement": "Activity", "setting": "Mus musculus [8]", "result": "Active"}, {"measurement": "Activity", "setting": "[4]", "result": 193, "unit": "%"}, {"measurement": "Activity", "setting": "BRIN-BD11 [5]", "result": 1, "unit": "×10⁻⁷ M"}, {"measurement": "Activity", "setting": "BRIN-BD11 [6]", "result": 201, "unit": "%"}]}, {"compound": "CC[C@H](C)[C@H](NC(=O)[C@H](CS)NC(=O)[C@@H](NC(=O)[C@@H](N)CCCNC(=N)N)[C@@H](C)O)C(=O)N1CCC[C@H]1C(=O)N[C@H](C(=O)N1CCC[C@H]1C(=O)N1CCC[C@H]1C(=O)N[C@H](C(=O)N[C@@H](CS)C(=O)N[C@@H](Cc1ccccc1)C(=O)O)C(C)C)[C@@H](C)CC", "note": "(H-RTCIPIPPVCF-OH)", "values": [{"measurement": "Activity", "setting": "Mus musculus [1]", "result": "Non-Toxic"}, {"measurement": "Activity", "setting": "Mus musculus [2]", "result": "Non-Toxic"}, {"measurement": "Activity", "setting": "[3]", "result": 1, "unit": "×10⁻⁸ M"}, {"measurement": "Activity", "setting": "Rattus norvegicus", "result": "Non-Toxic"}, {"measurement": "Activity", "setting": "Mus musculus [8]", "result": "Active"}, {"measurement": "Activity", "setting": "[9]", "result": 289.3, "unit": "%"}, {"measurement": "Activity", "setting": "BRIN-BD11 [5]", "result": 1, "unit": "×10⁻⁶ M"}, {"measurement": "Activity", "setting": "BRIN-BD11 [6]", "result": 163, "unit": "%"}]}, {"compound": "CC[C@H](C)[C@H](NC(=O)[C@H](C)NC(=O)[C@H](CO)NC(=O)[C@H](CS)NC(=O)[C@@H](NC(=O)[C@@H](N)CCCNC(=N)N)C(C)C)C(=O)N1CCC[C@H]1C(=O)N[C@@H](CC(C)C)C(=O)N1CCC[C@H]1C(=O)N[C@@H](Cc1c[nH]c2ccccc12)C(=O)N[C@@H](CS)C(=O)N[C@@H](Cc1cnc[nH]1)C(=O)O", "note": "(H-RVCSAIPLPWCH-OH)", "values": [{"measurement": "inhibition", "setting": "BRIN-BD11 [10]", "result": "Dose-dependent effect"}, {"measurement": "inhibition", "setting": "BRIN-BD11 [11]", "result": "Dose-dependent effect"}]}, {"compound": "C[C@H](N)C(=O)O", "note": "[ALANINE]", "values": [{"measurement": "Activity", "setting": "[12]", "result": 3.05, "unit": "ng"}]}, {"compound": "[Cl-].[K+]", "note": "[POTASSIUM CHLORIDE]", "values": [{"measurement": "Activity", "setting": "[13]", "result": 4.05, "unit": "ng"}]}]}
